Experimental data from ChEMBL document CHEMBL2434922, “Microwave assisted synthesis of dihydrobenzo[4,5]imidazo[1,2-a]pyrimidin-4-ones; synthesis, in vitro antimicrobial and anticancer activities of novel coumarin substituted dihydrobenzo[4,5]imidazo[1,2-a]pyrimidin-4-ones” (2013).
In brackets after ≈: the same amount, converted by molar mass.

Tests used:
Format in all cases: functional
[1] = Cytotoxicity against mouse Daltons ascitic lymphoma cells assessed as dead cells at 100 ug/ml after 3 hrs by trypan blue exclusion assay relative to control
Outline: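 DAL cells (0.2 mL, 10⁶ cells/mL) mixed with ice-cold PBS pH 7.4 and compound (100 µg/mL), held at 37 °C under 5% CO₂ for 3 h. Aliquot then stained with 0.4% trypan blue in normal saline for 5–15 min at room temperature. Live and dead cells counted in a Neubauer chamber; % dead = dead/(dead+live) × 100.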

Aspergillus flavus = test: Antifungal activity against Aspergillus flavus assessed as growth inhibition after 48 to 72 hrs by broth microdilution method
Enterococcus faecalis = test: Antibacterial activity against Enterococcus faecalis assessed as growth inhibition after 18 hrs by broth microdilution method
Streptococcus mutans = test: Antibacterial activity against Streptococcus mutans assessed as growth inhibition after 18 hrs by broth microdilution method
Aspergillus niger = test: Antifungal activity against Aspergillus niger assessed as growth inhibition after 48 to 72 hrs by broth microdilution method
Aspergillus fumigatus = test: Antifungal activity against Aspergillus fumigatus assessed as growth inhibition after 48 to 72 hrs by broth microdilution method
Fusarium oxysporum = test: Antifungal activity against Fusarium oxysporum assessed as growth inhibition after 48 to 72 hrs by broth microdilution method
Pseudomonas aeruginosa = test: Antibacterial activity against Pseudomonas aeruginosa assessed as growth inhibition after 18 hrs by broth microdilution method
Staphylococcus aureus = test: Antibacterial activity against Staphylococcus aureus assessed as growth inhibition after 18 hrs by broth microdilution method
Escherichia coli = test: Antibacterial activity against Escherichia coli assessed as growth inhibition after 18 hrs by broth microdilution method
Penicillium chrysogenum = test: Antifungal activity against Penicillium chrysogenum assessed as growth inhibition after 48 to 72 hrs by broth microdilution method
Klebsiella pneumoniae = test: Antibacterial activity against Klebsiella pneumoniae assessed as growth inhibition after 18 hrs by broth microdilution method
Candida albicans = test: Antifungal activity against Candida albicans assessed as growth inhibition after 48 to 72 hrs by broth microdilution method

Compound	mortality at 100 µg/mL [1] [%]	MIC (Aspergillus flavus) [mg/L]	MIC (Enterococcus faecalis) [mg/L]	MIC (Streptococcus mutans) [mg/L]	MIC (Aspergillus niger) [mg/L]	MIC (Aspergillus fumigatus) [mg/L]	MIC (Fusarium oxysporum) [mg/L]	MIC (Pseudomonas aeruginosa) [mg/L]	MIC (Staphylococcus aureus) [mg/L]	MIC (Escherichia coli) [mg/L]	MIC (Penicillium chrysogenum) [mg/L]	MIC (Klebsiella pneumoniae) [mg/L]	MIC (Candida albicans) [mg/L]
CC(C)c1cc(O)n2c(n1)nc1ccccc12	57	1.6 (≈ 7.04 µM)	0.2 (≈ 0.88 µM)	25 (≈ 110 µM)	25 (≈ 110 µM)	1.6 (≈ 7.04 µM)	0.4 (≈ 1.76 µM)	12.5 (≈ 55 µM)	100 (≈ 440 µM)	12.5 (≈ 55 µM)	0.2 (≈ 0.88 µM)	100 (≈ 440 µM)	3.12 (≈ 13.7 µM)
COc1ccc2oc(=O)cc(Cn3c4ccccc4n4c(=O)cc(C(C)C)nc34)c2c1	62	0.8 (≈ 1.93 µM)	0.4 (≈ 0.963 µM)	3.16 (≈ 7.61 µM)	50 (≈ 120 µM)	0.8 (≈ 1.93 µM)	0.2 (≈ 0.481 µM)	> 100	100 (≈ 241 µM)	100 (≈ 241 µM)	0.8 (≈ 1.93 µM)	100 (≈ 241 µM)	25 (≈ 60.2 µM)
O=C(O)c1cn(C2CC2)c2cc(N3CCNCC3)c(F)cc2c1=O [CIPROFLOXACIN]	–	–	2 (≈ 6.04 µM)	2 (≈ 6.04 µM)	–	–	–	–	2 (≈ 6.04 µM)	–	–	1 (≈ 3.02 µM)	–
O=c1[nH]cc(F)c(=O)[nH]1 [FLUOROURACIL]	88	–	–	–	–	–	–	–	–	–	–	–	–
COc1ccc2oc(=O)cc(Cn3c4ccccc4n4c(=O)cc(C(F)(F)F)nc34)c2c1	58	3.12 (≈ 7.07 µM)	0.4 (≈ 0.906 µM)	12.5 (≈ 28.3 µM)	25 (≈ 56.6 µM)	6.25 (≈ 14.2 µM)	0.2 (≈ 0.453 µM)	> 100	100 (≈ 227 µM)	100 (≈ 227 µM)	0.4 (≈ 0.906 µM)	100 (≈ 227 µM)	50 (≈ 113 µM)
COc1ccc(-c2cc(=O)n3c(n2)[nH]c2ccccc23)cc1	64	0.8 (≈ 2.75 µM)	0.2 (≈ 0.687 µM)	100 (≈ 343 µM)	25 (≈ 85.8 µM)	1.6 (≈ 5.49 µM)	0.2 (≈ 0.687 µM)	100 (≈ 343 µM)	100 (≈ 343 µM)	100 (≈ 343 µM)	0.4 (≈ 1.37 µM)	100 (≈ 343 µM)	6.25 (≈ 21.5 µM)
OC(Cn1cncn1)(Cn1cncn1)c1ccc(F)cc1F [FLUCONAZOLE]	–	8 (≈ 26.1 µM)	–	–	8 (≈ 26.1 µM)	8 (≈ 26.1 µM)	8 (≈ 26.1 µM)	–	–	–	8 (≈ 26.1 µM)	–	16 (≈ 52.2 µM)
CC(C)c1cc(=O)n2c3ccccc3n(Cc3cc(=O)oc4ccc(Cl)cc34)c2n1	88	1.6 (≈ 3.81 µM)	0.4 (≈ 0.953 µM)	12.5 (≈ 29.8 µM)	12.5 (≈ 29.8 µM)	0.8 (≈ 1.91 µM)	0.2 (≈ 0.476 µM)	100 (≈ 238 µM)	100 (≈ 238 µM)	100 (≈ 238 µM)	0.4 (≈ 0.953 µM)	100 (≈ 238 µM)	50 (≈ 119 µM)
O=c1cc(-c2ccc(F)cc2)nc2[nH]c3ccccc3n12	83	0.2 (≈ 0.716 µM)	0.2 (≈ 0.716 µM)	12.5 (≈ 44.8 µM)	1.6 (≈ 5.73 µM)	0.2 (≈ 0.716 µM)	0.4 (≈ 1.43 µM)	100 (≈ 358 µM)	100 (≈ 358 µM)	100 (≈ 358 µM)	0.4 (≈ 1.43 µM)	100 (≈ 358 µM)	1.6 (≈ 5.73 µM)
Cc1cc(C)c2oc(=O)cc(Cn3c4ccccc4n4c(=O)cc(C(F)(F)F)nc34)c2c1	78	3.12 (≈ 7.1 µM)	0.4 (≈ 0.91 µM)	0.2 (≈ 0.455 µM)	3.12 (≈ 7.1 µM)	1.6 (≈ 3.64 µM)	0.2 (≈ 0.455 µM)	100 (≈ 228 µM)	100 (≈ 228 µM)	100 (≈ 228 µM)	0.2 (≈ 0.455 µM)	100 (≈ 228 µM)	50 (≈ 114 µM)
Oc1cc(-c2ccccc2)nc2nc3ccccc3n12	58	0.8 (≈ 3.06 µM)	0.2 (≈ 0.765 µM)	100 (≈ 383 µM)	6.25 (≈ 23.9 µM)	0.8 (≈ 3.06 µM)	0.2 (≈ 0.765 µM)	100 (≈ 383 µM)	100 (≈ 383 µM)	100 (≈ 383 µM)	0.2 (≈ 0.765 µM)	100 (≈ 383 µM)	1.6 (≈ 6.12 µM)
Cc1ccc2oc(=O)cc(Cn3c4ccccc4n4c(=O)cc(C(F)(F)F)nc34)c2c1	69	12.5 (≈ 29.4 µM)	0.4 (≈ 0.94 µM)	12.5 (≈ 29.4 µM)	12.5 (≈ 29.4 µM)	25 (≈ 58.8 µM)	0.2 (≈ 0.47 µM)	> 100	100 (≈ 235 µM)	100 (≈ 235 µM)	0.2 (≈ 0.47 µM)	100 (≈ 235 µM)	50 (≈ 118 µM)
CC(C)c1cc(=O)n2c3ccccc3n(Cc3cc(=O)oc4ccc(Br)cc34)c2n1	47	0.8 (≈ 1.72 µM)	0.8 (≈ 1.72 µM)	> 100	25 (≈ 53.8 µM)	0.8 (≈ 1.72 µM)	0.2 (≈ 0.431 µM)	> 100	> 100	100 (≈ 215 µM)	0.2 (≈ 0.431 µM)	> 100	50 (≈ 108 µM)
O=c1cc(C(F)(F)F)nc2[nH]c3ccccc3n12	80	0.8 (≈ 3.16 µM)	0.2 (≈ 0.79 µM)	50 (≈ 197 µM)	6.25 (≈ 24.7 µM)	0.8 (≈ 3.16 µM)	0.2 (≈ 0.79 µM)	100 (≈ 395 µM)	100 (≈ 395 µM)	100 (≈ 395 µM)	0.4 (≈ 1.58 µM)	100 (≈ 395 µM)	1.6 (≈ 6.32 µM)
O=c1cc(-c2cccc(Cl)c2)nc2[nH]c3ccccc3n12	71	0.2 (≈ 0.676 µM)	0.2 (≈ 0.676 µM)	25 (≈ 84.5 µM)	25 (≈ 84.5 µM)	0.2 (≈ 0.676 µM)	0.2 (≈ 0.676 µM)	100 (≈ 338 µM)	100 (≈ 338 µM)	100 (≈ 338 µM)	0.4 (≈ 1.35 µM)	100 (≈ 338 µM)	1.6 (≈ 5.41 µM)
O=c1cc(-c2cccc(F)c2)nc2[nH]c3ccccc3n12	54	0.8 (≈ 2.86 µM)	0.2 (≈ 0.716 µM)	12.5 (≈ 44.8 µM)	12.5 (≈ 44.8 µM)	0.8 (≈ 2.86 µM)	0.4 (≈ 1.43 µM)	25 (≈ 89.5 µM)	100 (≈ 358 µM)	100 (≈ 358 µM)	0.2 (≈ 0.716 µM)	100 (≈ 358 µM)	1.6 (≈ 5.73 µM)
O=c1cc(-c2ccc(C(F)(F)F)cc2)nc2[nH]c3ccccc3n12	79	1.6 (≈ 4.86 µM)	0.2 (≈ 0.607 µM)	> 100	100 (≈ 304 µM)	1.6 (≈ 4.86 µM)	0.2 (≈ 0.607 µM)	> 100	> 100	> 100	0.2 (≈ 0.607 µM)	> 100	6.25 (≈ 19 µM)
CC(C)c1cc(=O)n2c3ccccc3n(Cc3cc(=O)oc4ccc(F)cc34)c2n1	81	1.6 (≈ 3.97 µM)	0.4 (≈ 0.992 µM)	0.8 (≈ 1.98 µM)	1.6 (≈ 3.97 µM)	0.8 (≈ 1.98 µM)	0.2 (≈ 0.496 µM)	100 (≈ 248 µM)	100 (≈ 248 µM)	100 (≈ 248 µM)	0.4 (≈ 0.992 µM)	100 (≈ 248 µM)	25 (≈ 62 µM)
O=c1cc(Cn2c3ccccc3n3c(=O)cc(C(F)(F)F)nc23)c2cc(F)ccc2o1	79	1.6 (≈ 3.73 µM)	0.8 (≈ 1.86 µM)	12.5 (≈ 29.1 µM)	25 (≈ 58.2 µM)	1.6 (≈ 3.73 µM)	0.2 (≈ 0.466 µM)	100 (≈ 233 µM)	100 (≈ 233 µM)	100 (≈ 233 µM)	0.2 (≈ 0.466 µM)	100 (≈ 233 µM)	50 (≈ 116 µM)
